# Measurements: ChEMBL document CHEMBL4177755, “Combating Drug-Resistant Fungi with Novel Imperfectly Amphipathic Palindromic Peptides” (J Med Chem, 2018)
# The source made the active and inactive calls. The rule behind the calls is not given here. Bridge positions count the residues as written; N and C are the ends. Square brackets hold non-standard residues; d marks the D form. Peptide text beside a SMILES is read from it. * marks the point of attachment. X1 = CC[C@H](C)CCCCC(=O)*; Dab = NCC[C@H](N)C(=O)O
# Experiments:
# Escherichia coli [1] = test: Antibacterial activity against Escherichia coli ATCC 25922 after 24 hrs; type: functional; settings: ATCC 25922, 24 h
# How it was run: (§1)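 Broth microdilution. Mid-log bacteria in MHB at a final (0.5−1) × 10^5 CFU/mL were mixed with equal volumes of peptide serially diluted in 0.2% BSA. Plates were incubated 24 h at 37 °C and read at A492. MIC is the lowest concentration inhibiting 95% of growth. Each test was repeated at least 3 times.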
# Escherichia coli [2] = test: Antibacterial activity against Escherichia coli 1005 after 24 hrs; type: functional; settings: Escherichia coli, 1005, 24 h; how it was run: as §1
# Salmonella typhimurium [3] = test: Antibacterial activity against Salmonella typhimurium ATCC 14028 after 24 hrs; type: functional, Salmonella enterica subsp. enterica serovar Typhimurium; settings: Salmonella enterica, ATCC 14028, 24 h; how it was run: as §1
# [4] = Antibacterial activity against Salmonella pullorum ATCC 7913 after 24 hrs; type: functional, Salmonella enterica subsp. enterica serovar Pullorum; settings: Salmonella enterica, ATCC 7913, 24 h; how it was run: as §1
# Staphylococcus aureus [5] = test: Antibacterial activity against Staphylococcus aureus ATCC 29213 after 24 hrs; type: functional; settings: ATCC 29213, 24 h
# How it was run: (§2)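 Modified NCCLS broth microdilution. Mid-log bacteria at (0.5−1) × 10^5 CFU/mL in MHB were mixed 1:1 with peptide serially diluted in 0.2% BSA and incubated 24 h at 37 °C. Absorbance was read at 492 nm; MIC is the lowest concentration inhibiting 95% of growth. At least 3 repeats.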
# Staphylococcus aureus [6] = test: Antibacterial activity against methicillin-resistant Staphylococcus aureus ATCC 4330 after 24 hrs; type: functional; settings: ATCC 4330, 24 h; how it was run: as §2
# [7] = test system: Staphylococcus epidermidis; test: Antibacterial activity against Staphylococcus epidermidis ATCC 12228 after 24 hrs; type: functional; settings: ATCC 12228, 24 h; how it was run: as §1
# Staphylococcus aureus [8] = test: Antibacterial activity against Staphylococcus aureus ATCC 25923 after 24 hrs; type: functional; settings: ATCC 25923, 24 h; how it was run: as §2
# Escherichia coli [9] = test: Bactericidal activity against Escherichia coli ATCC 25922; type: functional; settings: read-out: MBC99.9
# How it was run: (§3)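 Wells from the 24 h, 37 °C MHB microdilution plates (bacteria at a final (0.5−1) × 10^5 CFU/mL; peptide diluted in 0.2% BSA) were plated on agar and incubated overnight. MBC is the lowest concentration killing >99.9% of cells. Each test was reproduced at least 3 times.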
# Escherichia coli [10] = test: Bactericidal activity against Escherichia coli 1005; type: functional; settings: read-out: MBC99.9; how it was run: as §3
# Salmonella typhimurium [11] = test: Bactericidal activity against Salmonella typhimurium ATCC 14028; type: functional, Salmonella enterica subsp. enterica serovar Typhimurium; settings: Salmonella enterica, read-out: MBC99.9; how it was run: as §3
# [12] = Bactericidal activity against Salmonella pullorum ATCC 7913; type: functional, Salmonella enterica subsp. enterica serovar Pullorum; settings: Salmonella enterica, read-out: MBC99.9; how it was run: as §3
# Staphylococcus aureus [13] = test: Bactericidal activity against Staphylococcus aureus ATCC 29213; type: functional; settings: read-out: MBC99.9; how it was run: as §3
# Staphylococcus aureus [14] = test: Bactericidal activity against methicillin-resistant Staphylococcus aureus ATCC 4330; type: functional; settings: read-out: MBC99.9
# How it was run: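 Bacteria at (0.5−1) × 10^5 CFU/mL in MHB were exposed to serially diluted peptide (0.2% BSA) for 24 h at 37 °C, then 50 μL aliquots were plated on agar overnight. MBC is the lowest concentration killing >99.9% of cells. At least 3 repeats.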
# [15] = test system: Staphylococcus epidermidis; test: Bactericidal activity against Staphylococcus epidermidis ATCC 12228; type: functional; settings: read-out: MBC99.9; how it was run: as §3
# Staphylococcus aureus [16] = test: Bactericidal activity against Staphylococcus aureus ATCC 25923; type: functional; settings: read-out: MBC99.9; how it was run: as §3
# Escherichia coli [17] = test: Antibacterial activity against Escherichia coli ATCC 25922 after 18 hrs in presence of NaCl by broth dilution method; type: functional; settings: ATCC 25922, 18 h
# Escherichia coli [18] = test: Antibacterial activity against Escherichia coli ATCC 25922 after 18 hrs in presence of KCl by broth dilution method; type: functional; settings: ATCC 25922, 18 h
# Escherichia coli [19] = test: Antibacterial activity against Escherichia coli ATCC 25922 after 18 hrs in presence of NH4Cl by broth dilution method; type: functional; settings: ATCC 25922, 18 h
# Escherichia coli [20] = test: Antibacterial activity against Escherichia coli ATCC 25922 after 18 hrs in presence of MgCl2 by broth dilution method; type: functional; settings: ATCC 25922, 18 h
# Escherichia coli [21] = test: Antibacterial activity against Escherichia coli ATCC 25922 after 18 hrs in presence of CaCl2 by broth dilution method; type: functional; settings: ATCC 25922, 18 h
# Escherichia coli [22] = test: Antibacterial activity against Escherichia coli ATCC 25922 after 18 hrs in presence of ZnCl2 by broth dilution method; type: functional; settings: ATCC 25922, 18 h
# Escherichia coli [23] = test: Antibacterial activity against Escherichia coli ATCC 25922 after 18 hrs in presence of FeCl3 by broth dilution method; type: functional; settings: ATCC 25922, 18 h
# Escherichia coli [24] = test: Antibacterial activity against Escherichia coli ATCC 25922 after 18 hrs in presence of 12.5% human heat-inactivated serum by broth dilution method; type: functional; settings: ATCC 25922, 18 h
# Escherichia coli [25] = test: Antibacterial activity against Escherichia coli ATCC 25922 after 18 hrs in presence of 25% human heat-inactivated serum by broth dilution method; type: functional; settings: ATCC 25922, 18 h
# Escherichia coli [26] = test: Antibacterial activity against Escherichia coli ATCC 25922 after 18 hrs in presence of 50% human heat-inactivated serum by broth dilution method; type: functional; settings: ATCC 25922, 18 h
# Lipid bilayer [27] = test: Binding affinity to phosphatidylcholine/cholesterol large unilamellar vesicle assessed as induction of calcein leakage at 2 to 32 uM after 15 mins by spectrofluorophotometric method; settings: 0.25 h
# How it was run: (§4)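 Large unilamellar vesicles were made from PG/CL/PE (2:1:7), PC/PE/PI/ergosterol (5:4:1:2) or PC/cholesterol (10:1), loaded with 70 mM calcein in Tris/NaCl/EDTA buffer at pH 7.4, frozen and thawed 20 times, and extruded through 100 nm filters. Free dye was removed by gel filtration, and peptide-induced calcein release was measured.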
# Lipid bilayer [28] = test: Binding affinity to phosphatidylglycerol/cardiolipin/phosphatidylethanolamine large unilamellar vesicle assessed as induction of calcein leakage at 2 to 32 uM after 15 mins by spectrofluorophotometric method; how it was run: as §4
Compound,MIC95 (Escherichia coli [1]) [µM],MIC95 (Escherichia coli [2]) [µM],MIC95 (Salmonella typhimurium [3]) [µM],MIC95 [4] [µM],MIC95 (Staphylococcus aureus [5]) [µM],MIC95 (Staphylococcus aureus [6]) [µM],MIC95 [7] [µM],MIC95 (Staphylococcus aureus [8]) [µM],MBC (Escherichia coli [9]) [µM],MBC (Escherichia coli [10]) [µM],MBC (Salmonella typhimurium [11]) [µM],MBC [12] [µM],MBC (Staphylococcus aureus [13]) [µM],MBC (Staphylococcus aureus [14]) [µM],MBC [15] [µM],MBC (Staphylococcus aureus [16]) [µM],MIC (Escherichia coli [17]) [µM],MIC (Escherichia coli [18]) [µM],MIC (Escherichia coli [19]) [µM],MIC (Escherichia coli [20]) [µM],other results
CC[C@H](C)CCCCC(=O)N[C@@H](CCN)C(=O)N[C@H](C(=O)N[C@@H](CCN)C(=O)N[C@H]1CCNC(=O)[C@H]([C@@H](C)O)NC(=O)[C@H](CCN)NC(=O)[C@H](CCN)NC(=O)[C@H](CC(C)C)NC(=O)[C@@H](Cc2ccccc2)NC(=O)[C@H](CCN)NC1=O)[C@@H](C)O (X1-[Dab]T[Dab][Dab][Dab][dF]L[Dab][Dab]T; lactam 4-C),2,1,2,1,64,64,32,32,4,2,2,2,64,64,32,64,8,2,2,4,MIC (Escherichia coli [21]): 2 µM; MIC (Escherichia coli [22]): 2 µM; MIC (Escherichia coli [23]): 2 µM; MIC (Escherichia coli [24]): 2 µM; MIC (Escherichia coli [25]): 2 µM; MIC (Escherichia coli [26]): 4 µM
O=C(O)c1cn(C2CC2)c2cc(N3CCNCC3)c(F)cc2c1=O [CIPROFLOXACIN],2,2,8,2,4,1,2,8,4,4,16,4,4,1,4,8,2,2,2,8,MIC (Escherichia coli [21]): 8 µM; MIC (Escherichia coli [22]): 2 µM; MIC (Escherichia coli [23]): 4 µM; MIC (Escherichia coli [24]): 2 µM; MIC (Escherichia coli [25]): 2 µM; MIC (Escherichia coli [26]): 4 µM; Activity (Lipid bilayer [27]): Not Active; Activity (Lipid bilayer [28]): inactive
